Source: PMC3140432 (Biochimica et biophysica acta, 2011)
Read-outs that look alike come from different tables or passages of the source.

Tests used:
Gβ1γ2 [1] = molecular target: T1, Gβ1γ2 (Homo sapiens, UniProt P62873); assay: Surface plasmon resonance direct binding to immobilized biotinylated Gβ1γ2
Gβγ = Gβγ (Homo sapiens, UniProt P62873); assay: SPR direct binding to Gβγ with surface regeneration protocol; conditions: for Kd: Kd (μM), surface regeneration protocol, average of N experiments; for koff: read-out: koff (×10^−4s^−1)
Procedure, shortened: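 Gβ1γ2, biotinylated at the Gβ N-terminus, was captured on neutravidin amine-coupled to the sensor (2000–10000 µRIU), then blocked with 1 mM biotin. The run used 50 mM HEPES pH 7.6, 1 mM EDTA, 100 mM NaCl, 0.1% C12E10, 1 mM DTT and 1.2% DMSO at 25°C. Dilutions were injected 7 min at 50 µL/min with 10 min dissociation. Regeneration was 3×30 s MgCl2/urea/guanidine-HCl. Data were reference/blank/DMSO-corrected, fitted by a regeneration kinetic model and averaged.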

Gβ1γ2 [2] = molecular target: T1, Gβ1γ2; assay: [3H]-gallein binding to Gβγ, spin desalting column separation; conditions: 100 μM gallein or greater; 1 μM Gβγ
Gβ1His6γ2C68S = Gβ1His6γ2C68S (Homo sapiens, UniProt P62873); assay: Non-covalent nano ESI QToF mass spectrometry of Gβγ-gallein complexes; type: binding; conditions: collision energies that maintain some non-covalent Gβ-Gγ interactions
Procedure, shortened: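 Test compound (100 µM) mixed with 5 µM Gβ1His6γ2C68S in 20 mM ammonium acetate, pH 7.0, for 30 min at room temperature. Intact non-covalent complexes were analysed by nano-ESI QToF MS under mild ionisation at low and high collision cell voltage. The C68S mutation blocks Gγ2 lipidation, so no detergent was used.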

[3] = Kd (μM), kinetic titration, average of N experiments

In the case of `Nc1cccc(Nc2cc(S(=O)(=O)O)c(N)c3c2C(=O)c2ccccc2C3=O)c1` [compound 372, 1-amino-4-(3-aminoanilino)-9,10-dioxoanthracene-2-sulfonic acid], the Kd (Gβ1γ2 [1]; [3]) is reported as 2 ± 0.3 µM, the “concentration above which non-specific/multiple binding sites were observed” value (Gβ1γ2 [1]; kinetic titration) is reported as > 20 µM and the “koff slower than that of M201” value (Gβ1γ2 [1]; kinetic titration) is reported as 10 fold. For the same compound, the koff (Gβ1γ2 [1]; read-out: koff (×10^−4s^−1)) was 0.00086 ± 0.00024 s⁻¹, the kon (Gβ1γ2 [1]; read-out: kon (M^−1s^−1)) was 390 ± 93 M⁻¹ s⁻¹ and the Kd (Gβγ) was 2.7 ± 0.45 µM. It also gave a koff (Gβγ) of 0.00082 ± 0.00051 s⁻¹ and a kon (Gβγ; read-out: kon (M^−1s^−1)) of 267 ± 137 M⁻¹ s⁻¹.

“SIGK(L9A): Control peptide, non-binding in the ELISA experiments (SIGKAFKIAGYPDYD) [reference compound]” was tested, and the “SPR response associated with binding to Gβγ” value (Gβ1γ2 [1]; control peptide, data not shown) was “did not elicit a response”.

`O=C(O)C1CCCCC1c1c2ccc(=O)c(O)c-2oc2c(O)c(O)ccc12` (stereo not shown) [M119, 2-(3,4,5-trihydroxy-6-oxoxanthen-9-yl)cyclohexane-1-carboxylic acid] showed a Kd (Gβ1γ2 [1]; Kd (M), Equilibrium titration) of 0.46 µM, a Kd (Gβ1γ2 [1]; Kd (M), Kinetic titration) of 0.12 µM and a Kd (Gβ1γ2 [1]; average Kd) of 0.276 ± 0.07 µM. For the same compound, the “Ka (association constant)” value (Gβ1γ2 [1]; equilibrium analysis, Rmax(obs) fit to 1:1 Langmuir isotherm, single data set) was 2.16e+06 M⁻¹, the koff (Gβ1γ2 [1]; read-out: koff (s^−1), Kinetic titration) was 0.00012 s⁻¹ and the koff (Gβ1γ2 [1]; read-out: koff (×10^−4s^−1)) was 0.0002 ± 8e-05 s⁻¹. For the same compound, the kon (Gβ1γ2 [1]; read-out: kon (M^−1s^−1)) was 830 ± 200 M⁻¹ s⁻¹ and the kon (Gβ1γ2 [1]; read-out: kon (M^−1s^−1), Kinetic titration) was 1027 ± 8 M⁻¹ s⁻¹.

`O=C1OC2(c3ccccc31)c1ccc(O)c(O)c1Oc1c2ccc(O)c1O` [Gallein, 3′, 4′, 5′, 6′-tetrahydroxyspiro[2-benzofuran-3, 9′-xanthene]-1-one] was tested, and the Kd (Gβ1γ2 [1]; [3]) was 0.407 ± 0.24 µM, the “concentration above which non-specific/multiple binding sites were observed” value (Gβ1γ2 [1]; kinetic titration) was “above 30 μM” and the “koff slower than that of M201” value (Gβ1γ2 [1]; kinetic titration) was 10 fold. The koff (Gβ1γ2 [1]; read-out: koff (×10^−4s^−1)) was 0.00035 ± 4.5e-05 s⁻¹, the kon (Gβ1γ2 [1]; read-out: kon (M^−1s^−1)) was 870 ± 112 M⁻¹ s⁻¹ and the kon (Gβγ) was 981 M⁻¹ s⁻¹. The Kd (Gβγ) was 0.35 ± 0.03 µM, the koff (Gβγ) was 0.00032 ± 2.7e-05 s⁻¹ and the kon (Gβγ; read-out: kon (M^−1s^−1)) was 926 ± 55 M⁻¹ s⁻¹. The maximum binding stoichiometry (Gβ1γ2 [2]) was 1.6 moles of gallein to 1 mole of Gβγ and the “reversal of binding at higher collision energy” value (Gβ1His6γ2C68S) was “fully reversed”.
